Reference: ChEMBL document CHEMBL5038580 (J Med Chem, 2022)
pIC50: −log10 of the molar value. Activity calls are given as the source filed them. The calls are words filed in the database; no cut-off is given here. Residues, ends and D or L forms follow the SMILES beside them.

Key:
SARS-CoV-2 [1] = assay: Antiviral activity against SARS-CoV-2 transfected in 293T cells assessed as inhibition of viral S protein mediated membrane fusion to 293T/ACE2 cells at 20 uM incubated for 24 hrs by fluorescence microscopy analysis; assay type: functional, organism-based; details: Severe acute respiratory syndrome coronavirus 2, HEK-293T
Procedure, shortened: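 Single-concentration screen at 20 μM. Effector 293T cells expressing S/EGFP (10^4) were added to ACE2-293T target cells (10^5/well) and co-incubated at 37 °C for 24 h. Fusion was scored by fluorescence microscopy from counts of fused and unfused cells.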

in vitro [2] = details: human, RD cells
Human coronavirus OC43 [3] = assay: Antiviral activity against HCoV-OC43 assessed as inhibition of viral S-protein mediated cell-cell fusion in Huh7 cells preincubated for 30 mins followed by cell addition and measured after 24 hrs; assay type: functional, cell-based; details: Betacoronavirus 1, OC43, Huh-7
Procedure, shortened: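 Effector HEK293T cells were transfected with an OC43 spike/GFP plasmid and harvested after 36 h. They were preincubated with diluted peptides at 37 °C for 30 min, then co-incubated with Huh-7 target cells in the presence of trypsin for 24 h. Inhibition was calculated from counts of fused and unfused cells. Three independent experiments, mean ± SD.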

Human coronavirus OC43 [4] = assay: Antiviral activity against HCoV-OC43 assessed as reduction in viral infection preincubated for 30 mins followed by RD cells addition and measured after 3 days by CCK-8 assay; assay type: functional; details: Betacoronavirus 1, OC43, RD
Procedure, shortened: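 HCoV-OC43 (100 TCID50) was mixed with diluted peptides for 30 min at 37 °C, then added to RD cells. After 3 days, cytopathic effect was read by CCK-8. Three independent experiments, mean ± SD.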

[5] = system: Human immunodeficiency virus 1; assay: Antiviral activity against HIV 1 BaL(R5) incubated overnight by ELISA analysis; assay type: functional, organism-based; details: Human immunodeficiency virus 1, BaL(R5)
Procedure, shortened: (§1)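 Peptides were diluted in FBS-free RPMI 1640 and mixed with 100 TCID50 HIV-1 BaL. CEMx174 5.25 M7 cells (10^4) were added and cultured overnight at 37 °C, then medium was changed to RPMI/10% FBS. After 6 more days, supernatants were lysed with 5% Triton X-100 and p24 was measured by ELISA. IC50 calculated from three independent experiments.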

[6] = system: Human immunodeficiency virus 1; assay: Antiviral activity against HIV-1 IIIB assessed as inhibition of HIV-1 Env mediated cell-cell fusion in MT-2 cells preincubated for 30 mins followed by cell addition and measured after 2 hrs by calcein AM staining based fluorescence microscopy; assay type: functional, organism-based; details: Human immunodeficiency virus 1, IIIB, MT2
Procedure, shortened: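 H9/HIV-1 IIIB cells were labelled with Calcein AM for 30 min at 37 °C, washed, and resuspended in RPMI/10% FBS. They were incubated with diluted peptides for 30 min at 37 °C. MT-2 cells (1 × 10^5) were then added and cultured for 2 h at 37 °C. Fused cells were counted by fluorescence microscopy and IC50 was calculated. Three independent experiments.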

in vitro [7] = details: human, MT2 cells
[8] = system: Human immunodeficiency virus 1; assay: Antiviral activity against HIV 1 IIIB([…]) incubated overnight by ELISA analysis; assay type: functional, organism-based
Procedure, shortened: as §1, with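 “HIV-1 IIIB. MT-2” for “HIV-1 BaL. CEMx174 5.25 M7”, “After 3” for “After 6”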

[9] = system: Human immunodeficiency virus 1; assay: Antiviral activity against HIV 1 JRFL subtype B assessed as inhibition of viral entry preincubated for 30 min followed by U87-CD4-[…] positive cells addition and culture medium replacement after 12 hrs post infection and measured after 48 hrs by luciferase assay; assay type: functional, organism-based; details: Human immunodeficiency virus 1, JRFL subtype B
Procedure, shortened: (§2)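 U87 CD4+ CCR5+ cells (1 × 10^4/well) were seeded and grown for 12 h at 37 °C, 5% CO2. Diluted peptides were mixed with pseudovirus for 30 min at 37 °C and then put on the cells. Medium was replaced 12 h post-infection. Cells were lysed 48 h later and luciferase was read. Three independent experiments, mean ± SD.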

[10] = system: Human immunodeficiency virus 1; assay: Antiviral activity against HIV 1 25710-2 subtype C assessed as inhibition of viral entry preincubated for 30 min followed by U87-CD4-[…] positive cells addition and culture medium replacement after 12 hrs post infection and measured after 48 hrs by luciferase assay; assay type: functional, organism-based; details: Human immunodeficiency virus 1, 25710-2 subtype C; procedure, shortened: as §2
SARS-CoV-2 [11] = assay: Antiviral activity against SARS-CoV-2 transfected in 293T cells assessed as inhibition of viral S protein mediated membrane fusion to 293T/ACE2 cells incubated for 24 hrs by fluorescence microscopy analysis; assay type: functional, organism-based, HEK293T; details: Severe acute respiratory syndrome coronavirus 2, HEK-293T
Procedure, shortened: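 Effector 293T cells were transfected with an S/EGFP plasmid for 48 h and collected in FBS-free DMEM. ACE2-293T target cells (10^5/well) were plated 6–8 h before fusion. Effector cells (10^4) were added with graded peptide dilutions and co-incubated at 37 °C for 24 h. Percent inhibition was calculated from fused and unfused cell counts under fluorescence microscopy.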

Huh-7 = assay: Cytotoxicity against human Huh7 cells incubated for 48 hrs by CCK-8 assay; assay type: functional
Procedure, shortened: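 Huh-7 cells (100 μL at 1 × 10^5 cells/mL) were preincubated 12 h at 37 °C, 5% CO2. Serially diluted peptide was added for 48 h, with a no-peptide blank and a Triton X-100 positive control. CCK-8 was added for 2 h and absorbance read at 450 nm. Three independent experiments, mean ± SD.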

Mus musculus = assay: Antiviral activity against MERS-COV infected in BALB/c mouse at 0.023 mmol/kg, iv measured upto 12 hrs; assay type: functional, organism-based; details: time hrs <=12
Procedure, shortened: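 Peptide in PBS (pH 7.4) was given at 0.023 mmol/kg i.v. to three male BALB/c mice aged 8 weeks. Sera were tested in a 2 h S-mediated fusion assay with Huh-7 target cells. The serum dilution giving 50% fusion inhibition was calculated. Significance by Student's t test.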

Compound | Activity (SARS-CoV-2 [1]) | CC50 at 48 h (in vitro [2]) | pIC50 (Human coronavirus OC43 [3]) | pIC50 (Human coronavirus OC43 [4]) | pIC50 [5] | pIC50 [6] | CC50 at 48 h (in vitro [7]) | pIC50 [8] | pIC50 [9] | pIC50 [10] | pIC50 (SARS-CoV-2 [11]) | CC50 (Huh-7) | Activity (Mus musculus)
CC[C@H](C)[C@H](NC(=O)[C@H](C)NC(=O)[C@H](CCC(=O)O)NC(=O)[C@H](CCC(=O)O)NC(=O)[C@H](CC(C)C)NC(=O)[C@H](CCCCN)NC(=O)[C@H](CCCCN)NC(=O)[C@H](CCSC)NC(=O)[C@H](CCC(=O)O)NC(=O)[C@H](Cc1ccc(O)cc1)NC(=O)[C@H](CCC(=O)O)NC(=O)[C@H](CC(C)C)NC(=O)[C@H](CC(=O)O)NC(=O)[C@H](CC(C)C)NC(=O)[C@H](Cc1ccccc1)NC(=O)[C@@H](NC(=O)[C@@H](NC(=O)[C@H](CC(N)=O)NC(=O)[C@@H](NC(=O)[C@H](CCC(N)=O)NC(=O)[C@H](CC(=O)O)NC(=O)[C@H](CC(C)C)NC(=O)[C@H](CO)NC(C)=O)[C@@H](C)CC)C(C)C)[C@@H](C)O)C(=O)N[C@@H](CCCCN)C(=O)N[C@@H](CCCCN)C(=O)N[C@@H](CC(C)C)C(=O)N[C@@H](CCC(=O)O)C(=O)N[C@@H](CCC(=O)O)C(=O)N[C@@H](CO)C(=O)N[C@@H](Cc1ccc(O)cc1)C(=O)N[C@H](C(=O)N[C@@H](CC(=O)O)C(=O)N[C@@H](CC(C)C)C(=O)N[C@@H](CCCCN)C(=O)N[C@@H](CCC(=O)O)C(=O)N[C@@H](CC(C)C)C(N)=O)[C@@H](C)CC | Active | > 40000 nM | 6.55 | 6.01 |  |  |  |  |  |  |  |  | 
enfuvirtide |  |  |  |  | 8.80 | 7.62 | > 10000 nM | 7.75 | 8.10 | 7.94 |  |  | 
CC[C@H](C)[C@H](NC(C)=O)C(=O)N[C@@H](CCC(=O)O)C(=O)N[C@@H](CCC(=O)O)C(=O)N[C@H](C(=O)N[C@H](C(=O)N[C@@H](CCCCN)C(=O)N[C@@H](CCCCN)C(=O)N[C@H](C(=O)N[C@@H](Cc1c[nH]cn1)C(=O)N[C@@H](Cc1c[nH]cn1)C(=O)N[C@H](C(=O)N[C@@H](CCC(=O)O)C(=O)N[C@@H](CCCNC(=N)N)C(=O)N[C@@H](C)C(=O)N[C@H](C(=O)N[C@@H](CCC(=O)O)C(=O)N[C@@H](C)C(=O)N[C@@H](CCC(N)=O)C(=O)N[C@@H](CCC(N)=O)C(=O)N[C@@H](CCCCN)C(=O)N[C@@H](CC(C)C)C(=O)N[C@@H](CC(C)C)C(=O)N[C@@H](CCC(N)=O)C(=O)N[C@@H](CC(C)C)C(=O)N[C@H](C(=O)N[C@H](C(=O)N[C@@H](Cc1c[nH]c2ccccc12)C(=O)NCC(=O)N[C@H](C(=O)N[C@@H](CCCCN)C(=O)N[C@@H](CCC(N)=O)C(=O)N[C@@H](CC(C)C)C(=O)N[C@@H](CCC(N)=O)C(=O)N[C@@H](C)C(=O)N[C@@H](CCCNC(=N)N)C(=O)N[C@H](C(=O)N[C@@H](CC(C)C)C(N)=O)[C@@H](C)CC)[C@@H](C)CC)C(C)C)[C@@H](C)O)[C@@H](C)CC)[C@@H](C)CC)[C@@H](C)CC)C(C)C)[C@@H](C)CC (Ac-IEEIVKKIHHIERAIEAQQKLLQLTVWGIKQLQARIL-NH2) |  |  | < 4.70 | < 4.70 | 6.75 | 6.33 |  | 7.73 | 6.45 | 6.53 | < 4.70 |  | 
CC[C@H](C)[C@H](NC(=O)[C@H](Cc1ccc(O)cc1)NC(=O)[C@H](CO)NC(=O)[C@H](CCC(=O)O)NC(=O)[C@H](CCC(=O)O)NC(=O)[C@H](CC(C)C)NC(=O)[C@H](CCCCN)NC(=O)[C@H](CCCCN)NC(=O)[C@@H](NC(=O)[C@@H](NC(=O)[C@H](CCC(=O)O)NC(=O)[C@H](CCC(=O)O)NC(=O)[C@H](CC(C)C)NC(=O)[C@H](CCCCN)NC(=O)[C@H](CCCCN)NC(=O)[C@H](CCSC)NC(=O)[C@H](CCC(=O)O)NC(=O)[C@H](Cc1ccc(O)cc1)NC(=O)[C@H](CCC(=O)O)NC(=O)[C@H](CC(C)C)NC(=O)[C@H](CC(=O)O)NC(=O)[C@H](CC(C)C)NC(=O)[C@H](CC(C)C)NC(=O)[C@@H](NC(=O)[C@@H](NC(=O)[C@H](CC(N)=O)NC(=O)[C@@H](NC(=O)[C@H](CCC(N)=O)NC(=O)[C@@H](NC(=O)[C@H](CC(C)C)NC(=O)[C@H](CO)NC(C)=O)[C@@H](C)O)[C@@H](C)CC)[C@@H](C)O)[C@@H](C)O)C(C)C)C(C)C)C(=O)N[C@@H](CC(=O)O)C(=O)N[C@@H](CC(C)C)C(=O)N[C@@H](CCCCN)C(=O)N[C@@H](CCC(=O)O)C(=O)N[C@@H](CC(C)C)C(N)=O |  |  |  |  |  |  |  |  |  |  |  | > 50000 nM | Active
